Results on 21 compounds are retold here after ChEMBL document CHEMBL4038319, “Development of a Potent Inhibitor of the Plasmodium Proteasome with Reduced Mammalian Toxicity” (J Med Chem, 2017).

One data set deals with HepG2. The data set can be described thus: Cytotoxicity against human HepG2 cells harboring A16-CD81EGFP assessed as cell viability after 48 hrs by bioluminescence assay. Format: cell-based. To be noted: HepG2, 48 h. Summed up: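 HepG2-A16-CD81EGFP cells, 3 × 10^3 per well, seeded 24 h ahead in DMEM with 5% FBS. Viability read by bioluminescence after 48 h and fitted by four-parameter regression; puromycin control.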

Data set [1] has as its system Plasmodium falciparum. The data set can be described thus: Antimalarial activity against asexual blood stage Plasmodium falciparum Dd2 infected in human erythrocytes after 72 hrs by SYBR green 1 dye based fluorescence assay. Format: functional, cell-based. The settings on record: Dd2, 72 h.
The subject of data set [2] is Plasmodium falciparum. As to the kind of experiment: Inhibition of schizont stage Plasmodium falciparum 20S proteasome beta5 subunit using suc-LLVY-AMC as substrate at 50 nM after 60 to 120 mins by fluorescence assay relative to control. Summed up: (§1)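 Pf20S enriched from asynchronous parasite lysate by two-step chromatography; human constitutive 20S from a commercial source. Enzymes at 0.29 nM with 25 μM Suc-LLE-AMC, Suc-LRR-AMC or Suc-LLVY-AMC in 20 mM Tris pH 7.5, 0.02% SDS. Inhibitor and substrate added together; AMC release rate (Ex 340/Em 465) taken from 60–120 min against DMSO.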

For data set [3], the system named is Plasmodium falciparum. The data set can be described thus: Inhibition of early trophozoite stage Plasmodium falciparum 20S proteasome beta5 subunit using suc-LLVY-AMC as substrate at 95 nM after 4 hrs by fluorescence assay relative to control. Put shortly: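 Sorbitol-synchronized early trophozoites at 5% parasitemia exposed to 95 nM inhibitor for 4 h, then washed and lysed. 15 μg total protein assayed with 25 μM Suc-LLVY-AMC in Tris pH 7.5/0.02% SDS buffer; AMC release compared against DMSO-treated cells.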

In data set [4] the target is T1, constitutive 20S proteasome beta5 subunit (Proteasome Macropain subunit MB1) (Homo sapiens, UniProt P28074).
T1 sequence (P28074 whole entry): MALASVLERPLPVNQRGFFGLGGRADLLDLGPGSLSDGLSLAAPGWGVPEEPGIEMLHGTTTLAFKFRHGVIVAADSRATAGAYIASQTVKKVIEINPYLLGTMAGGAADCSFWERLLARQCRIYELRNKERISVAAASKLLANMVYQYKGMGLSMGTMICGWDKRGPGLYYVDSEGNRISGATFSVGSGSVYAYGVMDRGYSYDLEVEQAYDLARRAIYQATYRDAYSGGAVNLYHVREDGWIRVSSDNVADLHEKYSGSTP
The data set can be described thus: Inhibition of human constitutive 20S proteasome beta5 subunit using suc-LLVY-AMC as substrate at 50 nM after 60 to 120 mins by fluorescence assay relative to control. The settings on record: probe suc-LLVY-AMC. Summed up:
as §1

Data set [5] concerns Plasmodium falciparum. As to the kind of experiment: Antimalarial activity against stage V gametocytes of Plasmodium falciparum NF54 infected in human erythrocytes after 72 hrs by mitotracker red based […] assay. The class given is functional, cell-based. To be noted: NF54, 72 h.
Data set [6] has as its target T2, Proteasome Macropain subunit MB1 (Homo sapiens, UniProt P28074).
T2 sequence (P28074 whole entry): T1 sequence (P28074 whole entry)
As to the kind of experiment: Irreversible inhibition of human 20S proteasome beta5 subunit using suc-LLVY-AMC as substrate after 4 hrs at 30 mins time interval by fluorescence assay.

Data set [7] relates to Plasmodium falciparum. The data set can be described thus: Inhibition of schizont stage Plasmodium falciparum 20S proteasome using suc-LLVY-AMC as substrate at 450 nM after 60 to 120 mins relative to control.
In data set [8] the test system is Plasmodium falciparum. The data set can be described thus: Inhibition of schizont stage Plasmodium falciparum 20S proteasome beta1 subunit using z-LLE-AMC as substrate at 450 nM after 60 to 120 mins by fluorescence assay relative to control.
Data set [9] has as its system Plasmodium falciparum. The data set can be described thus: Inhibition of schizont stage Plasmodium falciparum 20S proteasome beta2 subunit using z-LRR-AMC as substrate at 450 nM after 60 to 120 mins by fluorescence assay relative to control.
For data set [10], the system named is Plasmodium falciparum. The data set can be described thus: Growth inhibition of Plasmodium falciparum Dd2 infected in human erythrocytes at 0.5 to 1 nM after 72 hrs by SYBR green 1 dye based fluorescence assay relative to control. Format: cell-based. The settings on record: Dd2, 72 h, read-out: GI.
Data set [11] deals with Plasmodium falciparum. As to the kind of experiment: Inhibition of schizont stage Plasmodium falciparum 20S proteasome beta5 using suc-LLVY-AMC as substrate at 150 nM after 60 to 120 mins by fluorescence assay relative to control.
Data set [12] concerns Plasmodium falciparum. The data set can be described thus: Inhibition of schizont stage Plasmodium falciparum 20S proteasome beta2 subunit using z-LRR-AMC as substrate at 150 nM after 60 to 120 mins by fluorescence assay relative to control.
For data set [13], the target named is T3, 20S proteasome beta5 subunit (Proteasome Macropain subunit MB1) (Homo sapiens, UniProt P28074).
T3 sequence (P28074 whole entry): T1 sequence (P28074 whole entry)
As to the kind of experiment: Inhibition of human 20S proteasome beta5 subunit using suc-LLVY-AMC as substrate at 150 nM after 60 to 120 mins by fluorescence assay relative to control. To be noted: probe suc-LLVY-AMC. Put shortly:
as §1

Data set [14] relates to Plasmodium falciparum. The data set can be described thus: Inhibition of schizont stage Plasmodium falciparum 20S proteasome beta1 subunit using z-LLE-AMC as substrate at 150 nM after 60 to 120 mins by fluorescence assay relative to control.

In general, IC50 refers to the concentration that inhibits the measured activity by half.

For `CCCCCC(=O)N[C@@H](Cc1ccncc1)C(=O)N[C@@H](CCCC)C(=O)N[C@@H](CC(C)C)C(=O)[C@@]1(C)CO1`, the IC50 is less than 0.283 nM with HepG2 and 3.28 nM in the data set on Plasmodium falciparum [1].
As for `CCCCCC(=O)N[C@H](Cc1ccncc1)C(=O)N[C@@H](CCCC)C(=O)N[C@@H](CC(C)C)C(=O)[C@@]1(C)CO1`, the IC50 in the data set on HepG2 was less than 0.283 nM; with Plasmodium falciparum [1] it was 21.8 nM.
Consider `CCCCCC(=O)N[C@@H](Cc1ccncc1)C(=O)N[C@@H](CCCC)C(=O)N[C@@H](Cc1ccccc1)C(=O)[C@@]1(C)CO1`, for which the values for the IC50 with HepG2 and with Plasmodium falciparum [1] were less than 0.283 nM and 3.87 nM, respectively.
On to `CCCCCC(=O)N[C@@H](Cc1c[nH]c2ccccc12)C(=O)N[C@@H](CCCC)C(=O)N[C@@H](Cc1ccccc1)C(=O)[C@@]1(C)CO1`, for which the IC50 with HepG2 was determined as 6.41 nM; with Plasmodium falciparum [1], 9.77 nM.
Regarding `CCCCCC(=O)N[C@@H](Cc1ccc(N)cc1)C(=O)N[C@@H](CCCC)C(=O)N[C@@H](Cc1ccccc1)C(=O)[C@@]1(C)CO1`, the inhibition with Plasmodium falciparum [2] is 10 to 47%; with Plasmodium falciparum [3] it was 40 to 60%. Further, the IC50 in the data set on HepG2 came out at 3410 nM; with Plasmodium falciparum [1], 81.8 nM.
On to `CCCCCC(=O)N[C@H](Cc1c[nH]c2ccccc12)C(=O)N[C@@H](CCCC)C(=O)N[C@@H](CC(C)C)C(=O)[C@@]1(C)CO1`, for which the inhibition was 10 to 47% in the data set on Plasmodium falciparum [2] and 40 to 60% in the data set on Plasmodium falciparum [3]. In [4], the inhibition at 0.05 µM is not above 10%. Besides, the IC50 in the data set on HepG2 came out at 915 nM; with Plasmodium falciparum [1], 2.92 nM.
Turning to `CCCCCC(=O)N[C@@H](Cc1ccc(N)cc1)C(=O)N[C@@H](CCCC)C(=O)N[C@@H](CC(C)C)C(=O)[C@@]1(C)CO1`, the IC50 in the data set on HepG2 was 6.32 nM; in the data set on Plasmodium falciparum [1], 5.99 nM.
In turn, `CCCCCC(=O)N[C@@H](Cc1c[nH]c2ccccc12)C(=O)N[C@@H](CCCC)C(=O)N[C@@H](CC(C)C)C(=O)[C@@]1(C)CO1` registered an IC50 in the data set with Plasmodium falciparum [1] of 3.11 nM.
Consider `CCCCCC(=O)NC(Cc1ccc(NC(=O)OC(C)(C)C)cc1)C(=O)N[C@@H](Cc1ccc(NC(=O)OC(C)(C)C)cc1)C(=O)N[C@@H](Cc1ccccc1)C(=O)[C@@]1(C)CO1` (single isomer, unassigned), for which the IC50 is 45.7 nM in the data set on HepG2 and 12.2 nM in the data set on Plasmodium falciparum [1].
As for `CCCCCC(=O)NC(Cc1ccc(NC(=O)OC(C)(C)C)cc1)C(=O)N[C@@H](Cc1ccc(NC(=O)OC(C)(C)C)cc1)C(=O)N[C@@H](CC(C)C)C(=O)[C@@]1(C)CO1` (single isomer, unassigned), the IC50 in the data set on HepG2 was 118 nM; with Plasmodium falciparum [1], 13.5 nM.
Turning to `CCCCCC(=O)N[C@@H](C(=O)N[C@@H](CCCC)C(=O)N[C@@H](CC(C)C)C(=O)[C@@]1(C)CO1)C(C)C`, the inhibition was 10 to 47% in the data set with Plasmodium falciparum [2]; 45% in the data set with Plasmodium falciparum [7]; 6% with Plasmodium falciparum [8]; 40 to 60% in the data set with Plasmodium falciparum [3]; 9% in the data set on Plasmodium falciparum [9]. Also, the inhibition at 0.05 µM in data set [4] is not above 10%. Further, the IC50 in the data set on HepG2 turned out to be 1240 nM; in the data set on Plasmodium falciparum [5], 130 nM; with Plasmodium falciparum [1], 3.27 nM. For the same compound, the Ki in [6] was 39200 nM. The inhibition at up to 0.001 µM in the data set on Plasmodium falciparum [10] is less than 10%.
With `CCCCCC(=O)N[C@H](Cc1ccc(N)cc1)C(=O)N[C@@H](Cc1ccc(N)cc1)C(=O)N[C@@H](CC(C)C)C(=O)[C@@]1(C)CO1`, the results for the IC50 with HepG2 and in the data set on Plasmodium falciparum [1] were 0.91 nM and 59.6 nM, respectively.
For the compound `CCCCCC(=O)N[C@H](C(=O)N[C@@H](CCCC)C(=O)N[C@@H](CC(C)C)C(=O)[C@@]1(C)CO1)C(C)C`, the inhibition in the data set with Plasmodium falciparum [2] was in the range of 10 to 47%; in the data set with Plasmodium falciparum [3] it was 40 to 60%. In data set [4], this compound had an inhibition at 0.05 µM of 89%. Further, the IC50 in the data set with HepG2 amounted to 134 nM; in the data set with Plasmodium falciparum [1], 4.11 nM. Besides, the Ki in [6] was determined as 3740 nM.
Turning to `CCCCCC(=O)N[C@@H](Cc1ccccc1)C(=O)N[C@@H](CCCC)C(=O)N[C@@H](Cc1ccccc1)C(=O)[C@@]1(C)CO1`, the IC50 stood at 30.8 nM in the data set on HepG2 and 6.7 nM in the data set on Plasmodium falciparum [1].
Consider `CCCCCC(=O)N[C@H](C(=O)N[C@@H](CCS(C)(=O)=O)C(=O)N[C@@H](CC(C)C)C(=O)[C@@]1(C)CO1)C(C)C`, for which the inhibition is 10 to 47% in the data set with Plasmodium falciparum [2]; 45% in the data set with Plasmodium falciparum [11]; 29% in the data set with Plasmodium falciparum [12]; 40 to 60% in the data set with Plasmodium falciparum [3]; 16% in the data set on Plasmodium falciparum [14]. The compound also had an inhibition at 0.05 µM in data set [4] of 97%. In addition, in data set [6], the Ki is 375 nM. In data set [13], the inhibition at 0.15 µM turned out to be 98%. The inhibition at up to 0.001 µM in the data set with Plasmodium falciparum [10] is less than 10%.
In the case of `CCCCCC(=O)N[C@@H](Cc1ccc(NC(=O)OC(C)(C)C)cc1)C(=O)N[C@@H](CCCC)C(=O)N[C@@H](CC(C)C)C(=O)[C@@]1(C)CO1`, the IC50 amounted to 80.2 nM with HepG2 and 5.55 nM in the data set with Plasmodium falciparum [1].
As to `CCCCCC(=O)N[C@@H](Cc1c[nH]c2ccccc12)C(=O)N[C@@H](Cc1c[nH]c2ccccc12)C(=O)N[C@@H](Cc1ccccc1)C(=O)[C@@]1(C)CO1`, the results for the inhibition with Plasmodium falciparum [2] and in the data set with Plasmodium falciparum [3] were 10 to 47% and 40 to 60%, respectively. Further, the IC50 was 346 nM with HepG2 and 9.38 nM in the data set with Plasmodium falciparum [1].
Regarding `CCCCCC(=O)N[C@@H](Cc1ccccc1)C(=O)N[C@@H](CCCC)C(=O)N[C@@H](CC(C)C)C(=O)[C@@]1(C)CO1`, the IC50 was determined as 22.7 nM with HepG2 and 4.04 nM with Plasmodium falciparum [1].
For the compound `CCCCCC(=O)N[C@H](Cc1ccc(N)cc1)C(=O)N[C@@H](Cc1ccc(N)cc1)C(=O)N[C@@H](Cc1ccccc1)C(=O)[C@@]1(C)CO1`, the figures for the concentration for half-maximal inhibition (IC50) in the data set on HepG2 and in the data set on Plasmodium falciparum [1] were 952 nM and 68.2 nM, respectively.
`CCCCCC(=O)N[C@@H](Cc1c[nH]c2ccccc12)C(=O)N[C@@H](Cc1c[nH]c2ccccc12)C(=O)N[C@@H](CC(C)C)C(=O)[C@@]1(C)CO1`: the IC50 stood at 11.7 nM with HepG2 and 3.7 nM in the data set on Plasmodium falciparum [1].
`CCCCCC(=O)N[C@@H](Cc1ccc(NC(=O)OC(C)(C)C)cc1)C(=O)N[C@@H](CCCC)C(=O)N[C@@H](Cc1ccccc1)C(=O)[C@@]1(C)CO1`: the inhibition in the data set on Plasmodium falciparum [2] lay in the range of 10 to 47%; with Plasmodium falciparum [3], 40 to 60%. For the same compound, the IC50 in the data set with HepG2 turned out to be 478 nM; in the data set on Plasmodium falciparum [1], 5.45 nM.
